Test results from ChEMBL document CHEMBL1221279, “Synthesis, biological evaluation, and structure-activity relationship study of novel cytotoxic aza-caffeic acid derivatives” (Bioorg Med Chem, 2010).

Experiments:
Format in all cases: functional, cell-based
[1] = Cytotoxicity against human Bel7404 cells after 72 hrs by MTT assay; settings: BEL-7404, 72 h
Summary of the method: (§1)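 Cells grown in MEM with 10% fetal calf serum, penicillin and streptomycin at 37 °C, 5% CO2. Exponentially growing cells seeded in quadruplicate at 5 × 10³ per well and left 24 h before compounds (DMSO stocks) were added. After 72 h exposure, MTT added for 4 h at 37 °C, formazan dissolved in DMSO, read at 570 nm. IC50 read graphically from dose–response curves.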

CNE = assay: Cytotoxicity against human CNE cells after 72 hrs by MTT assay; summary of the method: as §1
[2] = Cytotoxicity against human ECA109 cells after 72 hrs by MTT assay; settings: ECa-109, 72 h; summary of the method: as §1
HeLa = assay: Cytotoxicity against human HeLa cells after 72 hrs by MTT assay; summary of the method: as §1
[3] = Cytotoxicity against human LS 174T cells after 72 hrs by MTT assay; settings: LS174T; summary of the method: as §1
K562 = assay: Cytotoxicity against human K562 cells after 72 hrs by MTT assay; settings: K562, 72 h; summary of the method: as §1
PC-3 = assay: Cytotoxicity against human PC3 cells after 72 hrs by MTT assay; settings: PC-3, 72 h; summary of the method: as §1
HL-60 = assay: Cytotoxicity against human HL60 cells after 72 hrs by MTT assay; settings: HL-60, 72 h; summary of the method: as §1
BGC-823 = assay: Cytotoxicity against human BGC823 cells after 72 hrs by MTT assay; settings: BGC-823, 72 h; summary of the method: as §1
KB = assay: Cytotoxicity against human KB cells after 72 hrs by MTT assay; summary of the method: as §1
[4] = Cytotoxicity against human HO8910 cells after 72 hrs by MTT assay; settings: HO-8910, 72 h; summary of the method: as §1
A549 = assay: Cytotoxicity against human A549 cells after 72 hrs by MTT assay; settings: A549, 72 h; summary of the method: as §1

Compound | IC50 [1] [µM] | IC50 (CNE) [µM] | IC50 [2] [µM] | IC50 (HeLa) [µM] | IC50 [3] [µM] | IC50 (K562) [µM] | IC50 (PC-3) [µM] | IC50 (HL-60) [µM] | IC50 (BGC-823) [µM] | IC50 (KB) [µM] | IC50 [4] [µM] | IC50 (A549) [µM]
O=C(COC(=O)/C=C/c1ccc(O)c(O)c1)Nc1ccc(Cl)cc1 | > 200 | 89.6 | 175 | 195 | 108 | 99.4 | 160 | 8.1 |  |  |  | 
COc1ccc(/C=C/C(=O)OCC(=O)NCc2ccco2)cc1OC | > 200 | > 200 | > 200 | > 200 | > 200 | 0.8 | > 200 | 92.5 |  |  |  | 
O=C(/C=C/c1ccc(O)c(O)c1)NCCc1c[nH]c2ccccc12 | > 200 | > 200 | > 200 | 2.7 | 8.4 | > 200 | > 200 | 124 | > 200 | 85.7 | > 200 | > 200
COc1ccc(/C=C/C(=O)NCCN2CCOCC2)cc1OC | > 200 | > 200 | > 200 | > 200 | > 200 | > 200 | > 200 | > 200 | > 200 | > 200 | > 200 | > 200
O=C(COC(=O)/C=C/c1ccc(O)c(O)c1)Nc1ccccc1 | > 200 | > 200 | > 200 | > 200 | 117 | > 200 | > 200 | 30.3 |  |  |  | 
COc1ccc(NC(=O)COC(=O)/C=C/c2ccc(OCc3ccccc3)c(O)c2)cc1 | > 200 | > 200 | > 200 | > 200 | > 200 | 56.1 | > 200 | > 200 |  |  |  | 
Cc1ccc(NC(=O)COC(=O)/C=C/c2ccc(O)c(O)c2)cc1 | > 200 | > 200 | > 200 | > 200 | 145 | > 200 | > 200 | 92.6 |  |  |  | 
O=C(/C=C/c1ccc(O)c(O)c1)OCCc1ccccc1 [CAFFEIC ACID PHENETHYL ESTER] | 14.5 | 54 | 42.6 | 8.8 | 9.9 | 46 | 91 | 9.8 | 19.3 | 45.2 | 25.5 | 26.8
O=C(/C=C/c1ccc(O)c(O)c1)N1CCN(Cc2ccc(Cl)c(Cl)c2)CC1 | > 200 | > 200 | > 200 | > 200 | 50.4 | > 200 | > 200 | 165 | > 200 | > 200 | > 200 | > 200
CCCCCNC(=O)COC(=O)/C=C/c1ccc(O)c(O)c1 | > 200 | 170 | 131 | 187 | 69.4 | 121 | 155 | 97.4 |  |  |  | 
COCOc1cc(/C=C/C(=O)OCC(=O)NCc2ccco2)ccc1OCc1ccccc1 | > 200 | > 200 | > 200 | > 200 | > 200 | 0.3 | > 200 | 82.2 |  |  |  | 
COc1ccc(NC(=O)COC(=O)/C=C/c2ccc(O)c(O)c2)cc1 | > 200 | > 200 | 190 | > 200 | 124 | 79.1 | 172 | 72.1 |  |  |  | 
COCOc1cc(/C=C/C(=O)OCC(=O)Nc2nccs2)ccc1OCc1ccccc1 | 130 | > 200 | > 200 | > 200 | > 200 | > 200 | > 200 | > 200 |  |  |  | 
COc1ccc(NC(=O)COC(=O)/C=C/c2cc(OC)c(OCc3ccccc3)c(OC)c2)cc1 | > 200 | > 200 | > 200 | > 200 | > 200 | > 200 | > 200 | > 200 |  |  |  | 
CCOc1ccc(COc2c(OC)cc(/C=C/C(=O)OCC(=O)Nc3ccc(Cl)cc3)cc2OC)cc1 | > 200 | > 200 | > 200 | > 200 | > 200 | > 200 | > 200 | > 200 |  |  |  | 
